# Assay outcomes from PubChem.
# In the library only some 2.4% were active in any assay of this set; here they are far more common.
# MT stabilize HCS = microtubule stabilizers in HeLa cells, primary screen, imaging, high-content imaging. HeLa tubulin immunostaining HCS, 24 h; share of cells brighter than vehicle mean+2SD. % tubulin-high responders, % at 10 µM. actives 0.83% (n = 200,000). AID 2205, 2009;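 active means plate Z-score above 3 for both tubulin-high and condensed-nucleus cell shares, with cell loss under 80%, at 10 µM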;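 further: anti alpha tubulin signal scored within the nucleus-defined area of each cell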
# TbHK1 inh = Trypanosoma brucei hexokinase 1 inhibitors, primary screen, biochemical, G6PDH-coupled NADH absorbance, MLSCN library. hexokinase 1 [Trypanosoma brucei]. recombinant TbHK1, G6PDH-coupled NADH A340. inhibition, % at 10 µM. actives 0.11% (n = 220,000). AID 1430, 2008;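 active means inhibition of 50% or more in the single-dose primary screen; inactive means inhibition below 50%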
# PGE2 EP2 inh = human EP2 receptor antagonists, primary screen, TR-FRET cAMP, C6 glioma cells; actives 0.52% (n = 260,000); inhibition, % at 25 µM; C6 glioma cells expressing human EP2; cells stimulated with saturating PGE2; AID 1422, 2008; Prostaglandin E2 receptor EP2 subtype (Homo sapiens), P43116;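 active means percent inhibition above 40 after rounding to a whole number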;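 further: rat C6 glioma host cells with rolipram phosphodiesterase inhibitor present; the protocol text gives 20 µM as final concentration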
# Target sequence (P43116 whole entry, looked up): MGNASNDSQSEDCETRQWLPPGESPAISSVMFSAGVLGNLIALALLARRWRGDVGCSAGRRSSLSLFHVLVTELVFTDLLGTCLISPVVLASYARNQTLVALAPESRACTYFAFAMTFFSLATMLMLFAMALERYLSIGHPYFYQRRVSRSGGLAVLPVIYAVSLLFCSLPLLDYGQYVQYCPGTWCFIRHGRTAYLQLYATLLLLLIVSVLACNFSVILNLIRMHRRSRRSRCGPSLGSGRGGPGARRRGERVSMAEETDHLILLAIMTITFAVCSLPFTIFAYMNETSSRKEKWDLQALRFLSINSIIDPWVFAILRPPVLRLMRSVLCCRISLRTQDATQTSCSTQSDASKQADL
# HMGR II inh = inhibitors of E. faecalis class II HMGR, primary screen, biochemical, Enterococcus faecalis; HMG-CoA reductase (Enterococcus faecalis, mvaE); purified E. faecalis HMGR, NADPH absorbance 340 nm kinetic; inhibition, % at 10 µM; actives 0.41% (n = 190,000); AID 1066, 2008;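 active means inhibition above a set limit, the median over all tested compounds plus 3 SD, cut at about 9.5% in these data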;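 further: enzyme runs in reverse so mevalonate oxidation gives rising NADPH absorbance; 0% = complete reaction with DMSO and 100% = background rate lacking mevalonate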
# EP2 mod = EP2 receptor modulators, cAMP readout, primary screen, cell-based, HTRF cAMP, PGE2 stimulation. Prostaglandin E2 receptor EP2 subtype (Homo sapiens), P43116. EP2-expressing cells, cAMP HTRF FRET, PGE2 co-stimulation. induction, % at 25 µM. actives 0.83% (n = 260,000). AID 940, 2007;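 active means compounds whose cAMP rise, as percent of the full-agonist control response, exceeds 60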;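 further: rat C6 glioma line stably carrying human EP2 under a CMV promoter; the protocol text gives 20 µM as final concentration; 100% = response of wells given 1 µM PGE2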
# bCat nuc transl = modulators of beta-catenin nuclear translocation, primary screen, imaging, HeLa cells, immunofluorescence, high-content; nuclear translocation activity, % at 5 µM; actives 0.3% (n = 190,000);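 active means nuclear translocation activity above 50% at 5 µM, with a well cell count of 50 or more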;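 further: per-cell ratio of nuclear to cytoplasmic median beta-catenin stain intensity; plate controls were DMSO negative control for no effect and GSK-3 inhibitor IX positive control for full effect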
#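 System: Human HeLa cells, endogenous beta-catenin | Compound dosing: 5 µM primary, 0.02–20 µM confirmation | Timing: 24 h compound exposure at 37°C, 5% CO2 | Measured by: Fluorescence imaging of beta-catenin antibody stain plus DAPI | Read-out basis: % activation of per-cell nuclear versus cytoplasmic median beta-catenin signal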
# * hit, by the source's call; . = no result shown.
SMILES,MT stabilize HCS,TbHK1 inh,PGE2 EP2 inh,HMGR II inh,EP2 mod,bCat nuc transl
CN(C)Cc1cc(C(C)(C)C)cc(CN(C)C)c1O,.,.,18,.,9,.
Cc1cc(Nc2ccccc2)n(-c2ccccc2)n1,4,5,10,-1,15,.
COc1ccccc1C(=O)N1CCC(n2nnc3ccccc3c2=O)CC1,.,.,11,.,-21,.
Cc1cc2c(cc3c(=O)n(CC(=O)N(C)CCc4ccccn4)nc(C)n32)o1,.,.,9,.,-19,.
CCOC(=O)CSc1nnc(COc2cccc3ccccc23)n1-c1ccccc1,.,.,14,.,60,.
Cc1ccc2cc(CN(Cc3nnnn3C3CCCCC3)C3CCCCC3)c(=O)[nH]c2c1,.,.,4,.,60,.
O=C1SC(Nc2ccc3ccccc3c2)C(=O)N1c1ccccc1 (stereo not given),.,.,4,.,6,.
CCOc1cc(/C=C2\SC(=O)N=C2N)ccc1O,3,-13,9,-2,-44,-1
COc1ccc(-c2nc(-c3ccccn3)ncc2S(C)(=O)=O)cc1,2,-1,7,-3,0,-4
Cc1cccc(C(=O)NC2CCN(C(=O)Nc3ccccc3C)CC2)c1,2,4,2,14*,-43,-1
Cc1cccc(C)c1NC(=O)CN1C(=O)NC(C)(CCc2ccccc2)C1=O (stereo not given),3,-2,3,13*,29,-3
COc1cc(C(=O)Nc2cccc(-c3cn4cccnc4n3)c2)cc(OC)c1OC,2,-14,18,1,-65,-1
Cc1ccc(C(=O)Oc2oc(-c3ccccc3)nc2C=Nc2ccc(N(C)C)cc2)cc1,7,-23,42*,-6,47,-2
CCOc1ccc(Nc2oc(-c3ccc(Cl)cc3)nc2C#N)cc1,33*,-8,3,-2,-51,0
C=C1OC(C)(C)c2ccccc21,.,.,7,.,31,.
N=c1sc2ccccc2n1CCS (tested in a mixture with another compound),.,.,57*,.,-27,.
N#CC1=C(N)NC(SCC(=O)O)=C(C#N)C12CCCC2,7,-1,17,-3,37,-6
O=C(COC(=O)[C@@H]1CCCN1S(=O)(=O)c1ccc(Cl)cc1)NC12CC3CC(CC(C3)C1)C2,5,-6,68*,-2,14,-2
CC(NC(=O)Nc1ccccc1)C(c1ccccc1)N1CCOCC1 (stereo not given),4,28,5,2,-7,1
CCOc1ccc(NC(=NCc2ccc3c(c2)OCO3)SC2CC(=O)N(c3ccc(OCC)cc3)C2=O)cc1 (stereo not given),25*,11,12,-2,11,0
CN1CCN(c2ccc([N+](=O)[O-])cc2C(=O)c2ccc(Cl)cc2)CC1,43*,-14,10,-2,2,185*
CC(=O)Nc1nnc(COc2ccc(C)cc2)s1,.,.,6,.,-1,.
Cn1ccnc1C(=O)c1cc(SCC(=O)NCc2ccccc2)nc2ccccc12,16*,-8,8,2,5,-2
CC1(C)Cc2c(sc3c2c(=N)n(Cc2ccco2)c(=O)n3Cc2ccc(Cl)cc2)CO1,12,0,13,-5,61*,-1
O=C(O)CSc1nnc(CSc2nc3ccccc3s2)n1-c1ccccc1,3,-2,7,11*,22,-1
COc1ccc(/C=N/n2c(SC)nnc2-c2ccccc2)c(OC)c1OC,11,-20,12,0,8,92*
COC(=O)CSc1nnc(COc2ccc(C(C)C)cc2)o1,.,.,10,.,-44,.
Cc1cc2nnc(SCC(=O)NCc3cccs3)n2c2ccccc12,42*,-3,9,-2,11,45
O=c1c2ccccc2nc(-c2ccc(Br)cc2)n1Cc1ccccc1,2,-4,9,-1,63*,.
